Measured values taken from ChEMBL document CHEMBL4229342, “Synthesis of novel proxyphylline derivatives with dual Anti-Candida albicans and anticancer activity” (Eur J Med Chem, 2018).

Each compound was assayed on MCF7 (assay: Antiproliferative activity against human MCF7 cells assessed as cell viability at 25 uM after 72 hrs by MTT assay). Conditions: MCF7, 72 h, read-out: Activity.
Assay type: functional
Procedure, shortened: (§1)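 MTT viability assay in CCRF-CEM and MCF-7 cells after 72 h exposure at 25, 50, 100 and 200 µM. Results are relative to control cells without inhibitor in 0.5% DMSO. Done in triplicate; values are means ± SD of three independent experiments.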

Structure (SMILES)	viability at 25 µM
CC(Cn1cnc2c1c(=O)n(C)c(=O)n2C)OC(=O)N1c2ccccc2Sc2ccccc21 (centres undefined)	90.5%

The compounds below were run on Candida albicans (assay: Growth inhibition of Candida albicans ATCC 90028 at 0.0625 ug/ml incubated for 18 hrs at 35 degC by broth microdilution method relative to control). Conditions: ATCC 90028, 18 h, read-out: GI.
Assay type: functional

Structure (SMILES)	inhibition of growth at 0.0625 µg/mL
CC(Cn1cnc2c1c(=O)n(C)c(=O)n2C)OC(=O)N1c2ccccc2Sc2ccccc21 (centres undefined)	99.9%

These compounds were tested on Candida albicans (assay: Growth inhibition of Candida albicans ATCC 90028 at 0.125 ug/ml incubated for 4 hrs at 35 degC by broth microdilution method relative to control). Conditions: ATCC 90028, 4 h, read-out: GI.
Assay type: functional

Structure (SMILES)	inhibition of growth at 0.125 µg/mL
CC(Cn1cnc2c1c(=O)n(C)c(=O)n2C)OC(=O)N1c2ccccc2Sc2ccccc21 (centres undefined)	99.2%

Each compound was assayed on Candida albicans (assay: Growth inhibition of Candida albicans ATCC 90028 at 2 ug/ml incubated for 18 hrs at 35 degC by broth microdilution method relative to control). Conditions: ATCC 90028, 18 h, read-out: GI.
Assay type: functional

Structure (SMILES)	inhibition of growth at 2 µg/mL
CC(Cn1cnc2c1c(=O)n(C)c(=O)n2C)OC(=O)N1c2ccccc2Sc2ccccc21 (centres undefined)	99.8%

The compounds below were run on Candida albicans (assay: Growth inhibition of Candida albicans ATCC 90028 at 2 ug/ml incubated for 4 hrs at 35 degC by broth microdilution method relative to control). Conditions: ATCC 90028, 4 h, read-out: GI.
Assay type: functional

Structure (SMILES)	inhibition of growth at 2 µg/mL
CC(Cn1cnc2c1c(=O)n(C)c(=O)n2C)OC(=O)N1c2ccccc2Sc2ccccc21 (centres undefined)	99.2%

Each compound was assayed on Candida albicans (assay: Growth inhibition of Candida albicans ATCC 90028 at 1 ug/ml incubated for 4 hrs at 35 degC by broth microdilution method relative to control). Conditions: ATCC 90028, 4 h, read-out: GI.
Assay type: functional

Structure (SMILES)	inhibition of growth at 1 µg/mL
CC(Cn1cnc2c1c(=O)n(C)c(=O)n2C)OC(=O)N1c2ccccc2Sc2ccccc21 (centres undefined)	99%

These compounds were tested on Candida albicans (assay: Growth inhibition of Candida albicans ATCC 90028 at 0.25 ug/ml incubated for 4 hrs at 35 degC by broth microdilution method relative to control). Conditions: ATCC 90028, 4 h, read-out: GI.
Assay type: functional

Structure (SMILES)	inhibition of growth at 0.25 µg/mL
CC(Cn1cnc2c1c(=O)n(C)c(=O)n2C)OC(=O)N1c2ccccc2Sc2ccccc21 (centres undefined)	99.5%

The compounds below were run on CCRF-CEM (assay: Antiproliferative activity against human CCRF-CEM cells assessed as cell viability at 50 uM after 72 hrs by MTT assay). Conditions: read-out: Activity.
Assay type: functional
Procedure, shortened: as §1

Structure (SMILES)	viability at 50 µM
CC(Cn1cnc2c1c(=O)n(C)c(=O)n2C)OC(=O)N1c2ccccc2Sc2ccccc21 (centres undefined)	77.4%

Each compound was assayed on MCF7 (assay: Antiproliferative activity against human MCF7 cells assessed as cell viability at 200 uM after 72 hrs by MTT assay). Conditions: MCF7, 72 h, read-out: Activity.
Assay type: functional
Procedure, shortened: as §1

Structure (SMILES)	viability at 200 µM
CC(Cn1cnc2c1c(=O)n(C)c(=O)n2C)OC(=O)N1c2ccccc2Sc2ccccc21 (centres undefined)	37%

What follows are compounds tested on Candida albicans (assay: Growth inhibition of Candida albicans ATCC 90028 at 0.5 ug/ml incubated for 18 hrs at 35 degC by broth microdilution method relative to control). Conditions: ATCC 90028, 18 h, read-out: GI.
Assay type: functional

Structure (SMILES)	inhibition of growth at 0.5 µg/mL
CC(Cn1cnc2c1c(=O)n(C)c(=O)n2C)OC(=O)N1c2ccccc2Sc2ccccc21 (centres undefined)	99.8%

What follows are compounds tested on Candida albicans (assay: Fungicidal activity against Candida albicans ATCC 90028 assessed as log reduction in cell viability at 16 ug/ml after 48 hrs at 35 degC). Conditions: not given.
Assay type: functional
Procedure, shortened: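 MFC assay on C. albicans ATCC 90028 following M27-A3, at the molar equivalent of 16 µg/mL. CFU of treated cells were compared with CFU of the untreated inoculum. Activity is given as lg R = lg CFU/mL control − lg CFU/mL treated, and lg R ≥3 was defined as fungicidal. Values are means of two independent experiments.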

Structure (SMILES)	log(activity)
CC(Cn1cnc2c1c(=O)n(C)c(=O)n2C)OC(=O)N1c2ccccc2Sc2ccccc21 (centres undefined)	0.3

These compounds were tested on MCF7 (assay: Antiproliferative activity against human MCF7 cells assessed as cell viability at 100 uM after 72 hrs by MTT assay). Conditions: MCF7, 72 h, read-out: Activity.
Assay type: functional
Procedure, shortened: as §1

Structure (SMILES)	viability at 100 µM
CC(Cn1cnc2c1c(=O)n(C)c(=O)n2C)OC(=O)N1c2ccccc2Sc2ccccc21 (centres undefined)	73.4%

What follows are compounds tested on Candida albicans (assay: Growth inhibition of Candida albicans ATCC 90028 at 16 ug/ml incubated for 18 hrs at 35 degC by broth microdilution method relative to control). Conditions: ATCC 90028, 18 h, read-out: GI.
Assay type: functional

Structure (SMILES)	inhibition of growth at 16 µg/mL
CC(Cn1cnc2c1c(=O)n(C)c(=O)n2C)OC(=O)N1c2ccccc2Sc2ccccc21 (centres undefined)	100%

What follows are compounds tested on Candida albicans (assay: Growth inhibition of Candida albicans ATCC 90028 at 0.125 ug/ml incubated for 18 hrs at 35 degC by broth microdilution method relative to control). Conditions: ATCC 90028, 18 h, read-out: GI.
Assay type: functional

Structure (SMILES)	inhibition of growth at 0.125 µg/mL
CC(Cn1cnc2c1c(=O)n(C)c(=O)n2C)OC(=O)N1c2ccccc2Sc2ccccc21 (centres undefined)	99.9%

Each compound was assayed on Candida albicans (assay: Growth inhibition of Candida albicans ATCC 90028 at 0.0313 ug/ml incubated for 18 hrs at 35 degC by broth microdilution method relative to control). Conditions: ATCC 90028, 18 h, read-out: GI.
Assay type: functional

Structure (SMILES)	inhibition of growth at 0.0313 µg/mL
CC(Cn1cnc2c1c(=O)n(C)c(=O)n2C)OC(=O)N1c2ccccc2Sc2ccccc21 (centres undefined)	100%

These compounds were tested on Candida albicans (assay: Growth inhibition of Candida albicans ATCC 90028 at 0.25 ug/ml incubated for 18 hrs at 35 degC by broth microdilution method relative to control). Conditions: ATCC 90028, 18 h, read-out: GI.
Assay type: functional

Structure (SMILES)	inhibition of growth at 0.25 µg/mL
CC(Cn1cnc2c1c(=O)n(C)c(=O)n2C)OC(=O)N1c2ccccc2Sc2ccccc21 (centres undefined)	100%

These compounds were tested on Candida albicans (assay: Growth inhibition of Candida albicans ATCC 90028 at 0.5 ug/ml incubated for 4 hrs at 35 degC by broth microdilution method relative to control). Conditions: ATCC 90028, 4 h, read-out: GI.
Assay type: functional

Structure (SMILES)	inhibition of growth at 0.5 µg/mL
CC(Cn1cnc2c1c(=O)n(C)c(=O)n2C)OC(=O)N1c2ccccc2Sc2ccccc21 (centres undefined)	99.5%

What follows are compounds tested on Candida albicans (assay: Growth inhibition of Candida albicans ATCC 90028 at 8 ug/ml incubated for 48 hrs at 35 degC by broth microdilution method relative to control). Conditions: ATCC 90028, 48 h, read-out: GI.
Assay type: functional

Structure (SMILES)	inhibition of growth at 8 µg/mL
CC(Cn1cnc2c1c(=O)n(C)c(=O)n2C)OC(=O)N1c2ccccc2Sc2ccccc21 (centres undefined)	99.2%

What follows are compounds tested on MCF7 (assay: Antiproliferative activity against human MCF7 cells assessed as cell viability at 50 uM after 72 hrs by MTT assay). Conditions: MCF7, 72 h, read-out: Activity.
Assay type: functional
Procedure, shortened: as §1

Structure (SMILES)	viability at 50 µM
CC(Cn1cnc2c1c(=O)n(C)c(=O)n2C)OC(=O)N1c2ccccc2Sc2ccccc21 (centres undefined)	89.9%

Each compound was assayed on Candida albicans (assay: Growth inhibition of Candida albicans ATCC 90028 at 0.0625 ug/ml incubated for 4 hrs at 35 degC by broth microdilution method relative to control). Conditions: ATCC 90028, 4 h, read-out: GI.
Assay type: functional

Structure (SMILES)	inhibition of growth at 0.0625 µg/mL
CC(Cn1cnc2c1c(=O)n(C)c(=O)n2C)OC(=O)N1c2ccccc2Sc2ccccc21 (centres undefined)	99.2%

These compounds were tested on CCRF-CEM (assay: Antiproliferative activity against human CCRF-CEM cells assessed as cell viability at 25 uM after 72 hrs by MTT assay). Conditions: read-out: Activity.
Assay type: functional
Procedure, shortened: as §1

Structure (SMILES)	viability at 25 µM
CC(Cn1cnc2c1c(=O)n(C)c(=O)n2C)OC(=O)N1c2ccccc2Sc2ccccc21 (centres undefined)	105%

Each compound was assayed on Candida albicans (assay: Growth inhibition of Candida albicans ATCC 90028 at 1 ug/ml incubated for 18 hrs at 35 degC by broth microdilution method relative to control). Conditions: ATCC 90028, 18 h, read-out: GI.
Assay type: functional

Structure (SMILES)	inhibition of growth at 1 µg/mL
CC(Cn1cnc2c1c(=O)n(C)c(=O)n2C)OC(=O)N1c2ccccc2Sc2ccccc21 (centres undefined)	99.8%

The compounds below were run on Candida albicans (assay: Growth inhibition of Candida albicans ATCC 90028 at 4 ug/ml incubated for 18 hrs at 35 degC by broth microdilution method relative to control). Conditions: ATCC 90028, 18 h, read-out: GI.
Assay type: functional

Structure (SMILES)	inhibition of growth at 4 µg/mL
CC(Cn1cnc2c1c(=O)n(C)c(=O)n2C)OC(=O)N1c2ccccc2Sc2ccccc21 (centres undefined)	99.9%

Each compound was assayed on Candida albicans (assay: Growth inhibition of Candida albicans ATCC 90028 at 8 ug/ml incubated for 18 hrs at 35 degC by broth microdilution method relative to control). Conditions: ATCC 90028, 18 h, read-out: GI.
Assay type: functional

Structure (SMILES)	inhibition of growth at 8 µg/mL
CC(Cn1cnc2c1c(=O)n(C)c(=O)n2C)OC(=O)N1c2ccccc2Sc2ccccc21 (centres undefined)	99.7%

Each compound was assayed on Candida albicans (assay: Growth inhibition of Candida albicans ATCC 90028 at 16 ug/ml incubated for 48 hrs at 35 degC by broth microdilution method relative to control). Conditions: ATCC 90028, 48 h, read-out: GI.
Assay type: functional

Structure (SMILES)	inhibition of growth at 16 µg/mL
CC(Cn1cnc2c1c(=O)n(C)c(=O)n2C)OC(=O)N1c2ccccc2Sc2ccccc21 (centres undefined)	99.2%

These compounds were tested on CCRF-CEM (assay: Antiproliferative activity against human CCRF-CEM cells assessed as cell viability at 200 uM after 72 hrs by MTT assay). Conditions: read-out: Activity.
Assay type: functional
Procedure, shortened: as §1

Structure (SMILES)	viability at 200 µM
CC(Cn1cnc2c1c(=O)n(C)c(=O)n2C)OC(=O)N1c2ccccc2Sc2ccccc21 (centres undefined)	47.1%

The compounds below were run on Candida albicans (assay: Growth inhibition of Candida albicans ATCC 90028 at 8 ug/ml incubated for 4 hrs at 35 degC by broth microdilution method relative to control). Conditions: ATCC 90028, 4 h, read-out: GI.
Assay type: functional

Structure (SMILES)	inhibition of growth at 8 µg/mL
CC(Cn1cnc2c1c(=O)n(C)c(=O)n2C)OC(=O)N1c2ccccc2Sc2ccccc21 (centres undefined)	99.5%

What follows are compounds tested on Candida albicans (assay: Growth inhibition of Candida albicans ATCC 90028 at 0.0313 ug/ml incubated for 4 hrs at 35 degC by broth microdilution method relative to control). Conditions: ATCC 90028, 4 h, read-out: GI.
Assay type: functional

Structure (SMILES)	inhibition of growth at 0.0313 µg/mL
CC(Cn1cnc2c1c(=O)n(C)c(=O)n2C)OC(=O)N1c2ccccc2Sc2ccccc21 (centres undefined)	99.3%

These compounds were tested on CCRF-CEM (assay: Antiproliferative activity against human CCRF-CEM cells assessed as cell viability at 100 uM after 72 hrs by MTT assay). Conditions: read-out: Activity.
Assay type: functional
Procedure, shortened: as §1

Structure (SMILES)	viability at 100 µM
CC(Cn1cnc2c1c(=O)n(C)c(=O)n2C)OC(=O)N1c2ccccc2Sc2ccccc21 (centres undefined)	33.8%
